From PubChem
GSIS activator = GLuc luminescence reporter in INS-1E cells, primary screen for activators of glucose-dependent secretion of insulin; 370,000 compounds, 0.61% hits; AID 743287, 2014; INS-1E GLuc reporter insulin secretion, 2-3 h; activation, % at 16.6 µM;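 active means lowest replicate activation of at least 40%, so every replicate reaches that level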;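 further: 0% = median of neutral control wells and 100% = median of IBMX positive control wells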
Cneo AK release = Cryptococcus neoformans cell lysis inducers, primary screen, AK release luminescence, single concentration; lysis activity, % at 15 µM; C. neoformans lysis, adenylate kinase release luminescence, 4 h; normalised: neutral wells 0, clomiphene wells 100; 360,000 compounds, 0.2% hits;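 active means mean lysis activity across replicates of at least 80%, whatever share of replicates individually reach that level; inactive means mean lysis activity below 80%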
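Material – Cryptococcus neoformans yeast cells · Quantity – 5 × 10^6 yeast cells/mL · Buffer or medium – YPD medium · Compound – single dose · Timing – 4 h static compound exposure, 37 °C, read 1 h post-reagent · Signal – adenylate kinase release luminescence · Read-out basis – lysis from increased AK signal · Benchmarks – Clomiphene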
dFosB activator = activators of delta FosB homodimer, primary screen, biochemical, fluorescence polarization, TAMRA-CDK5 oligo, single point; purified delta FosB; percent of positive-control signal above neutral wells; activation, % at 25 µM; 340,000 compounds, 0.99% hits;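 active means mean activation above about 17%, with every replicate also reaching it, limit read from the data, passing the limit was not always enough; inconclusive means only one of the two conditions met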
Env fusion inh = inhibitors of HIV-1 Env-driven cell-cell fusion, primary screen, HeLa-JRFL effector, CEM21 target cells, luciferase; inhibition, % at 12.3 µM; 360,000 compounds, 1.1% hits; AID 651610, 2012;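 active means mean replicate inhibition score of at least 50 and every replicate individually at or above 50; inconclusive means only one of the two criteria met; inactive means mean below 50 and not all replicates reaching 50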;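 further: 0% = plate neutral controls and 100% = maraviroc near 300 nM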
Rtt109 HAT inh = inhibitors of C. albicans Rtt109/Vps75 HAT, primary screen, biochemical, ThioGlo CoA-SH fluorescence, plate reader; Histone acetyltransferase RTT109 (Candida albicans (strain SC5314 / ATCC MYA-2876)), …; inhibition, % at 34.9 µM; AID 540336, 2011; purified Rtt109/Vps75, 4 h; 330,000 compounds, 0.16% hits;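 active means inhibition of at least 50% in every replicate; inconclusive means best replicate reaches 50% inhibition but some replicates fall short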
Target sequence (Q5AAJ8 whole entry, looked up): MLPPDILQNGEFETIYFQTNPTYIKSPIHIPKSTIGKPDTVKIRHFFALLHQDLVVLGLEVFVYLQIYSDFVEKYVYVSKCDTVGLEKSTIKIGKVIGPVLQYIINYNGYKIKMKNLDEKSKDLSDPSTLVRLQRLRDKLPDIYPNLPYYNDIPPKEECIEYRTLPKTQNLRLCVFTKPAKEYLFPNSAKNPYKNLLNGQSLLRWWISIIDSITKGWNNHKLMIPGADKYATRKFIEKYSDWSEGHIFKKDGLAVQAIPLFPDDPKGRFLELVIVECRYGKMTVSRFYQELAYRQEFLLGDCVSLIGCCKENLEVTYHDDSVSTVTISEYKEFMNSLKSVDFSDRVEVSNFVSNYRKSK
miR-122 sensor = miR-122 Renilla sensor signal increase in Huh7, primary screen, miR-122 inhibitor project, cell-based, single point, plate reader | activation (reporter increase), % at 12.5 µM | 340,000 compounds, 0.3% hits | Huh7 miR-122 Renilla luciferase sensor, 48 h; neutral wells = 0, positive control = 100 | AID 602342, 2012;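 active means mean replicate activation score at least 90 and every replicate individually at or above 90; inconclusive means only one of the two criteria met; inactive means neither criterion met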;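 further: higher luciferase means less miR-122 activity so hits act as miR-122 inhibitors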
The depositor's hits bear a star; [ ] = dose if it differs, or a comment. Most compounds without a hit are left out; they make up all but 2.4% or so of the library.

`CCCCn1c2c(c(=N)c3c1CCC3)CCC2` gave GSIS activator -12, Cneo AK release 1, dFosB activator -1 and Rtt109 HAT inh 5.
For COc1ccccc1C(=O)Nc1ccc2c(c1)C(=O)N(C)C[C@@H](OC)[C@@H](C)CN(CC1CC1)[C@H](C)CO2 the results were GSIS activator -1, Cneo AK release -11 and Env fusion inh 16[16.7 µM].
`CCOc1ncccc1C(=O)NCc1ccc(C)cc1` gave GSIS activator 45*, Cneo AK release -2, dFosB activator -6, Env fusion inh -25, Rtt109 HAT inh 6 and miR-122 sensor -1.
O=C(Nc1ccc(NC(=O)c2ccccn2)cc1)C(=O)Nc1ccc2c(c1)OCCO2 was read as GSIS activator 32, Cneo AK release 2, dFosB activator 19*, Env fusion inh -1, Rtt109 HAT inh -3 and miR-122 sensor -5.
Screening COc1cccc(C(=O)Nc2cc([N+](=O)[O-])ccc2N2CCN(C)CC2)c1 returned GSIS activator 6, Cneo AK release 0, dFosB activator -4, Rtt109 HAT inh 4 and miR-122 sensor 292*.
`CCc1nnc(NC(=O)C(CC)c2ccccc2)s1` (stereo not given) gave GSIS activator -6, Cneo AK release 0, dFosB activator -9, Env fusion inh 13, Rtt109 HAT inh 1 and miR-122 sensor -29.
`CCCNC(=O)N1C[C@@H](O)COC[C@H]2O[C@H](CC(=O)N3CCN(C)CC3)CC[C@@H]21` gave GSIS activator 0, Cneo AK release 105*, Env fusion inh 0[16.7 µM] and miR-122 sensor -6[16.7 µM].
CNC(=O)C[C@H]1CC[C@@H]2[C@@H](COc3ccc(NC(=O)c4cscn4)cc3C(=O)N2C)O1 was read as GSIS activator 6, Cneo AK release -3, Env fusion inh 9[16.7 µM] and miR-122 sensor 46[16.7 µM].
`CCn1c(Oc2ccccc2F)nc2c1c(=O)n(C)c(=O)n2C` gave GSIS activator 9, Cneo AK release -5, dFosB activator -1, Env fusion inh 58*, Rtt109 HAT inh 18 and miR-122 sensor 3.
`O=C(Nc1ccc(OCC(=O)N2CCOCC2)cc1)c1cncc(Br)c1` gave GSIS activator 30, Cneo AK release -2, dFosB activator -3, Env fusion inh 57*, Rtt109 HAT inh -7 and miR-122 sensor 7.
For CC(C)NC(=O)C1(C)CCN1Cc1cccc(C#N)c1 (stereo not given) the results were GSIS activator 43*, Cneo AK release 8 and Env fusion inh -8.
Screening CCN1CCCC1CNC(=O)c1ccc2c(c1)NC(=O)/C(=C\c1ccc(OC)c(OC)c1)S2 (stereo not given) returned GSIS activator 10, Cneo AK release 0, dFosB activator 44*, Env fusion inh -3, Rtt109 HAT inh inconclusive and miR-122 sensor -15.
CC1Cc2ccccc2N1c1ncnc(N)c1[N+](=O)[O-] (stereo not given) was read as GSIS activator -16, dFosB activator -3, Env fusion inh 65* and Rtt109 HAT inh -9.
Screening COc1ccc(CN(C)C[C@@H]2OCCCC[C@H](C)Oc3ccc(NS(=O)(=O)c4ccc(F)cc4)cc3C(=O)N([C@H](C)CO)C[C@@H]2C)cc1 returned GSIS activator -2, Cneo AK release -3, Env fusion inh -15[16.7 µM] and miR-122 sensor -8[16.7 µM].
For O=C1[C@H]2[C@@H](c3ccc(Cl)cc3)N3C(=O)N(c4cccc(Cl)c4)C(=O)[C@@]3(Cc3ccc(Cl)cc3)[C@H]2C(=O)N1C1CCCCC1 the results were GSIS activator 7, Cneo AK release 2, dFosB activator 13, Env fusion inh -1 and Rtt109 HAT inh 1.
For C[C@@H]1CN([C@H](C)CO)C(=O)c2cc(/C=C/c3ccccc3)cnc2O[C@@H]1CN(C)Cc1cncnc1 the results were GSIS activator 10, Cneo AK release -3, Env fusion inh -30[16.7 µM] and miR-122 sensor 3[16.7 µM].
COc1ccc2c3c(n(C)c2c1)[C@@H](CO)N(S(C)(=O)=O)CC31CCN(C(=O)CN(C)C)CC1 was read as GSIS activator 16.
